From ChEMBL document CHEMBL5674884, “Ezh2 inhibition in Kras-driven lung cancer amplifies inflammation and associated vulnerabilities” (J Exp Med, 2018)
The source made the active and inactive calls.

Experiments:
[1] = target: Histone-lysine N-methyltransferase EZH2 (Mus musculus) (UniProt Q61188); experiment: In vivo inhibition of Ezh2 in BALB/c nude mouse expressing KrasG12D/+ assessed as increased survival rate at day 21 at 50 mg/kg, iv in the presence of BTZ/NM; type: functional, organism-based
Histone-lysine N-methyltransferase EZH2 (Mus musculus), sequence (Q61188 whole entry): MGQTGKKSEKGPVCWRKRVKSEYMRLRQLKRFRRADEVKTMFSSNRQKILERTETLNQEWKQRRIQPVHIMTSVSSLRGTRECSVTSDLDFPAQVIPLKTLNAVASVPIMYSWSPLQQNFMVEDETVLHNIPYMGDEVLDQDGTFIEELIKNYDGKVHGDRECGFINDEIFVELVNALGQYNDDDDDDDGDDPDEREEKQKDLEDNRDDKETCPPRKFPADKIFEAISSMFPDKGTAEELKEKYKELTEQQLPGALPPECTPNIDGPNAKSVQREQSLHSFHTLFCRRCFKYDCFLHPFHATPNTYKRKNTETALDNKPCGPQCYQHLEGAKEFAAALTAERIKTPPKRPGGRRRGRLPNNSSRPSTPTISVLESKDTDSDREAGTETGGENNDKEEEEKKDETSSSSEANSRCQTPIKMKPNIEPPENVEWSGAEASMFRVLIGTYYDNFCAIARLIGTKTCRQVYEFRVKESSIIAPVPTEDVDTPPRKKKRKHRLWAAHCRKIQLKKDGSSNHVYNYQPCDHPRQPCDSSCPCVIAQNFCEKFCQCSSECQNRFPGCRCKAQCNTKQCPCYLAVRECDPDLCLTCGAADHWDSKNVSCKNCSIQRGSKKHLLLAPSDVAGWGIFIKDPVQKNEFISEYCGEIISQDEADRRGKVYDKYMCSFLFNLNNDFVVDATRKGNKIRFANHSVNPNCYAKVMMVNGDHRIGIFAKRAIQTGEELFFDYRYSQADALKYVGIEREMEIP
Method in brief: (§1)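 Nude mice with tail-vein Kras G12D/+;Trp53-/- grafts dosed daily with GSK126 or vehicle from day 4 (n = 7/6). BTZ and NM then given on alternating days from day 19: BTZ 0.8 mg/kg on day one, 0.2 mg/kg plus NM 5 mg/kg on day two. Luciferase imaging analyzed by two-way ANOVA; survival recorded to humane endpoint.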

[2] = target: Histone-lysine N-methyltransferase EZH2 (Homo sapiens) (UniProt Q15910); experiment: Inhibition of Ezh2 in human NCI-H1944 cells assessed as p65 phosphorylation by Immunoblot analysis; type: cell-based
Histone-lysine N-methyltransferase EZH2 (Homo sapiens), sequence (Q15910 whole entry, looked up): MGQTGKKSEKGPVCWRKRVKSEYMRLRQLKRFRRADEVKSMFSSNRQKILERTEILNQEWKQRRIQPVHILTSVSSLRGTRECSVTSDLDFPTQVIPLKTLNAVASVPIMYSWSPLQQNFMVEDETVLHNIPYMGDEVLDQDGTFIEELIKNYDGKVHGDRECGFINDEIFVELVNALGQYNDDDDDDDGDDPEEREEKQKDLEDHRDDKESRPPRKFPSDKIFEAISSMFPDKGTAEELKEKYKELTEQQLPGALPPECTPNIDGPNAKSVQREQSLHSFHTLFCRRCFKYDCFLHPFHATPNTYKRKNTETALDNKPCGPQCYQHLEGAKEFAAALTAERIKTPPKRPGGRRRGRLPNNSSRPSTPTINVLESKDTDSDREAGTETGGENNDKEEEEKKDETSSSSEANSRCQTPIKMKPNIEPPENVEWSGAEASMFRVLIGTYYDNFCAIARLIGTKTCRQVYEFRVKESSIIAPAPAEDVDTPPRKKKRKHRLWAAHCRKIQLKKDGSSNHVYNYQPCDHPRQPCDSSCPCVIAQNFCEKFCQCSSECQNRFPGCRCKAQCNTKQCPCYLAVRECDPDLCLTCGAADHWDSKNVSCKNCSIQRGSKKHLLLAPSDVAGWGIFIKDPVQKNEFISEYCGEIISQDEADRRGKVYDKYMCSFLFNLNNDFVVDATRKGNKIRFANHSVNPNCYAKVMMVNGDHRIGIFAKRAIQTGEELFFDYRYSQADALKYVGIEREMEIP
Method in brief: (§2)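 A549, H1944 and H2122 cells treated continuously 5 d with GSK126 or vehicle, then replated at low confluence. Whole-cell RIPA extracts immunoblotted for phospho-p65 (S536) and total p65.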

NSCLC [3] = experiment: Anti-tumor activity against Ezh2i knockdown NSCLC cells (unknown origin) xenografted in BALB/c nude mouse assessed as increase in lifespan at 50 mg/kg, iv measured for 30 days; type: functional, organism-based; settings: time 30.0 day
NSCLC [4] = experiment: Antitumor activity against KrasG12D/+ expressing mouse NSCLC cells xenografted in BALB/c nude mouse assessed as reduced cell proliferation at 50 mg/kg, iv in the presence of BTZ/NM; type: functional, organism-based
Method in brief: (§3)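 Tumors from mice given daily GSK126/vehicle then alternating BTZ/NM, stained by IHC (n = 3 animals). Lung area divided into equal fields; ten fields per animal counted automatically for immunoreactive cells.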

[5] = target: Histone-lysine N-methyltransferase EZH2 (Mus musculus) (UniProt Q61188); experiment: In vivo inhibition of Ezh2 in BALB/c nude mouse expressing KrasG12D/+ assessed as Caspase-3 cleavage expression at 50 mg/kg, iv in the presence of BTZ/NM by Immunoblot analysis; type: functional, organism-based
Method in brief: (§4)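 Mice with Kras G12D/+;Trp53-/- lung grafts given GSK126 or vehicle, randomized after 15 d to one maximum tolerated dose of BTZ and NM, and sacrificed 20 h later. Tumor lysates in RIPA with protease/phosphatase inhibitors, equal protein run on 4-12% Bis-Tris gels and immunoblotted with ECL detection for phospho-Akt, cleaved Parp1 and cleaved caspase-3.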

[6] = target: Histone-lysine N-methyltransferase EZH2 (Mus musculus) (UniProt Q61188); experiment: In vivo inhibition of Ezh2 in BALB/c nude mouse xenografted with KrasG12D/+ expressing NSCLC cells (unknown origin) assessed as upregulation of H3K27me3 at 50 mg/kg, iv by IHC analysis; type: functional, organism-based
NSCLC [7] = experiment: Anti-tumor activity against Kras G12D/+ expressing mouse NSCLC cells xenografted in BALB/c nude mouse assessed as decrease in frequency distribution of lesions at 50 mg/kg, iv for 30 days; type: functional, organism-based; settings: time 30.0 day
NSCLC [8] = experiment: Antitumor activity against KrasG12D/+ expressing mouse NSCLC cells xenografted in BALB/c nude mouse assessed as increase in survival rate at 50 mg/kg, iv in the presence of BTZ/NM; type: functional, organism-based; method in brief: as §1
[9] = target: Histone-lysine N-methyltransferase EZH2 (Mus musculus) (UniProt Q61188); experiment: Inhibition of Ezh2 in mouse NSCLC cells co-cultured with Raw264.7 cells assessed as H3K27ac level by qRT-PCR analysis; type: cell-based
[10] = target: Histone-lysine N-methyltransferase EZH2 (Homo sapiens) (UniProt Q15910); experiment: Inhibition of Ezh2 in human A549 cells assessed as enhanced NF- kappa B activity; type: cell-based
Method in brief: (§5)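 A549 cells carrying an NF-kB-responsive element/minimal TA promoter luciferase reporter, pretreated with GSK126 or vehicle. Stimulated with TNF-a for 3 h, or continuously with TNF-a or LPS over 16 h. Luminescence read on plate reader; two-way ANOVA; three independent experiments.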

[11] = target: Histone-lysine N-methyltransferase EZH2 (Mus musculus) (UniProt Q61188); experiment: In vivo inhibition of Ezh2 in BALB/c nude mouse expressing KrasG12D/+ assessed as Parp1 expression at 50 mg/kg, iv in the presence of BTZ/NM by Immunoblot analysis; type: functional, organism-based; method in brief: as §4
[12] = target: Histone-lysine N-methyltransferase EZH2 (Mus musculus) (UniProt Q61188); experiment: In vivo inhibition of Ezh2 in BALB/c nude mouse xenografted with KrasG12D/+ expressing NSCLC cells (unknown origin) assessed as upregulation of H3K27ac at 50 mg/kg, iv by qRT-PCR analysis; type: functional, organism-based
[13] = target: Histone-lysine N-methyltransferase EZH2 (Homo sapiens) (UniProt Q15910); experiment: Inhibition of Ezh2 in human NCI-H2122 cells assessed as p65 phosphorylation by Immunoblot analysis; type: cell-based; method in brief: as §2
[14] = target: Histone-lysine N-methyltransferase EZH2 (Mus musculus) (UniProt Q61188); experiment: In vivo inhibition of Ezh2 in BALB/c nude mouse expressing Kras G12D/+ assessed as reduction of Akt phosphorylation at 50 mg/kg, iv by immunoblotting analysis; type: functional, organism-based; method in brief: as §4
[15] = target: Histone-lysine N-methyltransferase EZH2 (Mus musculus) (UniProt Q61188); experiment: In vivo inhibition of EZH2 in BALB/c nude mouse xenografted with Kras G12D/+ NSCLC cells (unknown origin) assessed as H3K27me3 level at 50 mg/kg, iv for 30 days by IHC analysis; type: functional, organism-based; settings: time 30.0 day
[16] = target: Histone-lysine N-methyltransferase EZH2 (Mus musculus) (UniProt Q61188); experiment: In vivo inhibition of Ezh2 in BALB/c nude mouse expressing Kras G12D/+ assessed as Erk1/2 expression level at 50 mg/kg, iv by IHC staining; type: functional, organism-based; method in brief: as §3
NSCLC [17] = experiment: Antiinflammatory activity in […] EZH2 inhibited mouse NSCLC cells xenografted in BALB/C mouse assessed as upregulation of JAK/STAT pathway at 50 mg/kg, iv for 10 days; type: functional, organism-based; settings: time 10.0 day
Method in brief: (§6)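 Tail vein grafts of Kras G12D/+;Trp53-/- cells in nude mice, treated daily with 50 mg/kg GSK126 for 10 d (n = 4) or to humane endpoint (n = 3), or vehicle (n = 2). GFP+ tumor cells sorted by FACS, RNA-seq run, fold change taken over vehicle, and pathway activity inferred by PROGENy scoring.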

[18] = target: Histone-lysine N-methyltransferase EZH2 (Homo sapiens) (UniProt Q15910); experiment: Inhibition of Ezh2 in TNF-alpha stimulated human A549 cells assessed as enhanced NF- kappa B activity; type: cell-based; method in brief: as §5
NSCLC [19] = experiment: Antitumor activity against KrasG12D/+ expressing mouse NSCLC cells xenografted in BALB/c nude mouse assessed as reduced tumor growth at 50 mg/kg, iv in the presence of BTZ/NM; type: functional, organism-based; method in brief: as §1
NSCLC [20] = experiment: Upregulation of Cxcr4 gene in mouse NSCLC cells expressing KrasG12D/+; type: functional, cell-based
[21] = target: Histone-lysine N-methyltransferase EZH2 (Homo sapiens) (UniProt Q15910); experiment: Inhibition of Ezh2 in human A549 cells assessed as p65 phosphorylation by Immunoblot analysis; type: cell-based; method in brief: as §2
NSCLC [22] = experiment: Antiinflammatory activity in […] EZH2 inhibited mouse NSCLC cells xenografted in BALB/C mouse assessed as upregulation of TNF-alpha pathway at 50 mg/kg, iv for 10 days; type: functional, organism-based; settings: time 10.0 day; method in brief: as §6
[23] = target: Histone-lysine N-methyltransferase EZH2 (Mus musculus) (UniProt Q61188); experiment: In vivo inhibition of Ezh2 in BALB/c nude mouse expressing KrasG12D/+ assessed as cleaved Caspase-3 at 50 mg/kg, iv in the presence of BTZ/NM by IHC staining; type: functional, organism-based; method in brief: as §3
[24] = target: Histone-lysine N-methyltransferase EZH2 (Mus musculus) (UniProt Q61188); experiment: In vivo inhibition of Ezh2 in BALB/c nude mouse xenografted with KrasG12D/+ expressing NSCLC cells (unknown origin) assessed as upregulation of H3K27ac at 50 mg/kg, iv by IHC analysis; type: functional, organism-based
[25] = target: Histone-lysine N-methyltransferase EZH2 (Mus musculus) (UniProt Q61188); experiment: In vivo inhibition of Ezh2 in BALB/c nude mouse expressing KrasG12D/+ assessed as phospho-Akt expression at 50 mg/kg, iv in the presence of BTZ/NM by Immunoblot analysis; type: functional, organism-based; method in brief: as §4
[26] = target: Histone-lysine N-methyltransferase EZH2 (Mus musculus) (UniProt Q61188); experiment: In vivo inhibition of Ezh2 in BALB/c nude mouse expressing Kras G12D/+ assessed as Erk1/2 expression level at 50 mg/kg, iv by immunoblotting analysis; type: functional, organism-based
NSCLC [27] = experiment: Antitumor activity in KrasG12D/+ harbouring mouse NSCLC cells xenografted in BALB/c nude mouse assessed as reduced tumor progression; type: functional; settings: dose 50.0 mg/kg, route iv
[28] = target: Histone-lysine N-methyltransferase EZH2 (Homo sapiens) (UniProt Q15910); experiment: Inhibition of Ezh2 in LPS stimulated human A549 cells assessed as enhanced NF- kappa B activity; type: cell-based; method in brief: as §5
[29] = target: Histone-lysine N-methyltransferase EZH2 (Mus musculus) (UniProt Q61188); experiment: In vivo inhibition of Ezh2 in BALB/c nude mouse expressing KrasG12D/+ assessed as Erk1/2 phosphorylation at 50 mg/kg, iv in the presence of BTZ/NM by IHC staining; type: functional, organism-based; method in brief: as §3
NSCLC [30] = experiment: Antitumor activity against Kras G12D/+ expressing mouse NSCLC cells xenografted in BALB/c nude mouse assessed as reduction in tumor burden at 50 mg/kg, iv for 30 days; type: functional, organism-based; settings: time 30.0 day
NSCLC [31] = experiment: Antitumor activity against Kras G12D/+ expressing mouse NSCLC cells xenografted in BALB/c nude mouse assessed as reduction in lung adenoma formation at 50 mg/kg, iv for 12 days by H&E staining analysis; type: functional, organism-based; settings: time 12.0 day
NSCLC [32] = experiment: Antiinflammatory activity in […] EZH2 inhibited mouse NSCLC cells xenografted in BALB/C mouse assessed as upregulation of NF-kappaB pathway at 50 mg/kg, iv for 10 days; type: functional, organism-based; settings: time 10.0 day; method in brief: as §6

CC[C@H](C)n1cc(C)c2c(C(=O)NCc3c(C)cc(C)[nH]c3=O)cc(-c3ccc(N4CCNCC4)nc3)cc21
active: inhibition [1] | inhibition [2] | Activity (NSCLC [3]) | Activity (NSCLC [4]) | inhibition [5] | inhibition [6] | Activity (NSCLC [7]) | Activity (NSCLC [8]) | inhibition [9] | inhibition [10] | inhibition [11] | inhibition [12] | inhibition [13] | inhibition [14] | inhibition [15] | inhibition [16] | Activity (NSCLC [17]) | inhibition [18] | Activity (NSCLC [19]) | Activity (NSCLC [20]) | inhibition [21] | Activity (NSCLC [22]) | inhibition [23] | inhibition [24] | inhibition [25] | inhibition [26] | Activity (NSCLC [27]) | inhibition [28] | inhibition [29] | Activity (NSCLC [30]) | Activity (NSCLC [31]) | Activity (NSCLC [32])
